From ChEMBL document CHEMBL4351001, “2-Aminoimidazole-based antagonists of the 5-HT6 receptor - A new concept in aminergic GPCR ligand design” (Eur J Med Chem, 2019)
pKi: −log10 of the molar value.

Experiments:
[1] = target: 5-hydroxytryptamine receptor 2A (Homo sapiens, UniProt P28223); experiment: Displacement of [3H]ketanserin from human 5HT2A receptor expressed in CHOK1 cells incubated for 1 hr by liquid scintillation counter method; assay type: cell-based; details: read-out: Ki
[2] = target: T1, 5-hydroxytryptamine receptor 1A (Homo sapiens, UniProt P08908); experiment: Displacement of [3H]-8-OH-DPAT from human 5HT1A receptor expressed in HEK293 cells incubated for 1 hr by liquid scintillation counter method; assay type: cell-based; details: for pKi: read-out: Ki; for Ki: hek293
T1 sequence (P08908 whole entry): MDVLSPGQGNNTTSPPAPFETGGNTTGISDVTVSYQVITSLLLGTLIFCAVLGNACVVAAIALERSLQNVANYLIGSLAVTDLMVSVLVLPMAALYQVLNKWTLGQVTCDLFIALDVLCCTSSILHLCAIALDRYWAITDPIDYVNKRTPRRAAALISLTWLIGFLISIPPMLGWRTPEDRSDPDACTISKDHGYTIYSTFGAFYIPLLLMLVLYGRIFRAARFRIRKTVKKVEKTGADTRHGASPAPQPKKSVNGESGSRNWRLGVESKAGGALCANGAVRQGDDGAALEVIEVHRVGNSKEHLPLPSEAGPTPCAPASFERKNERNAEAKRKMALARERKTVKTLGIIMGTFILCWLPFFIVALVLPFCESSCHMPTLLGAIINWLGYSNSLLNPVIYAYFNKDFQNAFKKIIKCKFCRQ
Procedure, shortened: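 HEK293 cells stably expressing human 5-HT1AR; membranes in 50 mM Tris–HCl, 0.1 mM EDTA, 4 mM MgCl2, 10 μM pargyline, 0.1% ascorbate; incubated 1 h at room temperature, then filtered. Nonspecific binding defined with 10 μM 5-HT.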

[3] = Solubility of compound in water; assay type: physicochemical; details: buffer

5-hydroxytryptamine receptor 2A, sequence (P28223 whole entry): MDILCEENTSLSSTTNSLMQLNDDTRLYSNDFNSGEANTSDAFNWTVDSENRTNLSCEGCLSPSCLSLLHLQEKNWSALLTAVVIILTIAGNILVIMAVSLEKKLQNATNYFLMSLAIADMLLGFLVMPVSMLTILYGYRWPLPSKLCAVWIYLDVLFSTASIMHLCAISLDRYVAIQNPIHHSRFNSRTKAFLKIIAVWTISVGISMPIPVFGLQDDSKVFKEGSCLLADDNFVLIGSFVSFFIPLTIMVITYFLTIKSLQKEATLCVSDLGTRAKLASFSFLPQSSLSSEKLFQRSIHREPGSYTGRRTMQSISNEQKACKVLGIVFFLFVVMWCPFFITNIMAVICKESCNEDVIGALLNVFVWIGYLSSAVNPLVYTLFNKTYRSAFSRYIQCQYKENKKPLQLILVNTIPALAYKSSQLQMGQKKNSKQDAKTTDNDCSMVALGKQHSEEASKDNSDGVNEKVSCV

Row | SMILES | pKi [1] | pKi [2] | solubility [3] | Ki [2]
1 | COc1ccc2c(c1)c(-c1[nH]c(NC(C)=O)nc1C)cn2S(=O)(=O)c1cccc(F)c1 | < 5.00 | < 5.00 | Insoluble | –
2 | CCc1nc(N)[nH]c1-c1cn(S(=O)(=O)c2ccccc2)c2ccc(OC)cc12.Cl | 6.18 | < 5.00 | Soluble | –
3 | COc1ccc2c(c1)c(-c1[nH]c3cccc[n+]3c1C)cn2S(=O)(=O)c1ccccc1.[Br-] | < 5.00 | – | Soluble | –
4 | CCC(=O)Nc1nc(C)c(-c2cn(S(=O)(=O)c3cccc(F)c3)c3ccc(OC)cc23)[nH]1 | < 5.00 | < 5.00 | Insoluble | –
5 | COc1ccc2c(c1)c(-c1[nH]c(N)nc1C)cn2S(=O)(=O)c1cccc(F)c1.Cl | 5.95 | < 5.00 | Soluble | –
6 | CCc1nc(NC(C)=O)[nH]c1-c1cn(S(=O)(=O)c2ccccc2)c2ccccc12 | < 5.00 | – | Insoluble | –
7 | COc1ccc2c(c1)c(-c1nc(N)sc1C)cn2S(=O)(=O)c1ccccc1 | 5.61 | – | Insoluble | –
8 | CCC(=O)Nc1nc(C)c(-c2ccc3ccn(S(=O)(=O)c4ccccc4)c3c2)[nH]1 | 5.13 | – | Insoluble | –
9 | COc1ccc2c(c1)c(-c1cnc(NC(C)=O)[nH]1)cn2S(=O)(=O)c1cccc(F)c1 | < 5.00 | – | Insoluble | –
10 | CCC(=O)Nc1nc(C)c(-c2cn(S(=O)(=O)c3cccc4ccccc34)c3ccc(OC)cc23)[nH]1 | – | – | Insoluble | –
11 | CCC(=O)Nc1nc(CC)c(-c2cn(S(=O)(=O)c3ccccc3)c3ccc(OC)cc23)[nH]1 | – | – | Insoluble | –
12 | CCc1nc(N)[nH]c1-c1cn(S(=O)(=O)c2ccccc2)c2ccccc12.Cl | 6.97 | – | Soluble | –
13 | COc1ccc2c(c1)c(-c1nc(N)sc1C)cn2S(=O)(=O)c1ccc2ccccc2c1 | – | – | Insoluble | –
14 | COc1ccc2c(c1)c(-c1cnc(N)[nH]1)cn2S(=O)(=O)c1cccc(F)c1.Cl | – | – | Soluble | –
15 | CCC(=O)Nc1nc(C)c(-c2cn(S(=O)(=O)c3cccc4ccccc34)c3ccccc23)[nH]1 | < 5.00 | – | Insoluble | –
16 | COc1ccc2c(c1)c(-c1cnc(NC(C)=O)[nH]1)cn2S(=O)(=O)c1ccccc1 | – | < 5.00 | Insoluble | –
17 | COc1ccc2c(c1)c(-c1[nH]c(NC(C)=O)nc1C)cn2S(=O)(=O)c1ccc2ccccc2c1 | < 5.00 | – | Insoluble | –
18 | COc1ccc2c(c1)c(-c1[nH]c(N)nc1C)cn2S(=O)(=O)c1cccc2ccccc12 | 5.78 | < 5.00 | – | –
19 | COc1ccc2c(c1)c(-c1[nH]c(NCc3ccccc3)nc1C)cn2S(=O)(=O)c1ccccc1 | – | – | Insoluble | Not Active
20 | COc1ccc2c(c1)c(-c1nc(N)sc1C)cn2S(=O)(=O)c1cccc2ccccc12 | – | – | Insoluble | –
21 | CC(=O)Nc1nc(C)c(-c2cn(S(=O)(=O)c3cccc4ccccc34)c3ccccc23)[nH]1 | – | – | Insoluble | –
22 | COc1ccc2c(c1)c(-c1[nH]c(N)nc1C)cn2S(=O)(=O)c1ccc2ccccc2c1.Cl | 5.98 | – | Soluble | –
23 | Cc1sc(N)nc1-c1cn(S(=O)(=O)c2ccccc2)c2ccccc12 | – | – | Insoluble | Not Active
24 | CC(=O)Nc1nc(C)c(-c2c(C)n(S(=O)(=O)c3ccccc3)c3ccccc23)[nH]1 | – | < 5.00 | Insoluble | –
25 | Cl.Nc1ncc(-c2cccc3c2ccn3S(=O)(=O)c2ccccc2)[nH]1 | 5.64 | – | Soluble | –
26 | CC(=O)Nc1ncc(-c2cn(S(=O)(=O)c3ccccc3)c3ccccc23)[nH]1 | – | < 5.00 | Insoluble | –
27 | CCC(=O)Nc1nc(C)c(-c2cn(S(=O)(=O)c3ccc4ccccc4c3)c3ccc(OC)cc23)[nH]1 | < 5.00 | – | Insoluble | –
28 | COc1ccc2c(c1)c(-c1[nH]c(NC(C)=O)nc1C)cn2S(=O)(=O)c1cccc2ccccc12 | < 5.00 | – | Insoluble | –
